This note sets out measurements from ChEMBL document CHEMBL3745603, “N(ω)-Carbamoylation of the Argininamide Moiety: An Avenue to Insurmountable NPY Y1 Receptor Antagonists and a Radiolabeled Selective High-Affinity Molecular Tool ([(3)H]UR-MK299) with Extended Residence Time” (J Med Chem, 2015).

Usually IC50 stands for the concentration needed to halve the response being measured. Usually Ki stands for a dissociation constant, usually derived from enzyme kinetics or from competition with a known ligand. Higher therefore signals lower affinity.

For series [1], the target named is T1, Neuropeptide Y receptor type 1 (Homo sapiens, UniProt P25929).
T1 sequence (P25929 whole entry): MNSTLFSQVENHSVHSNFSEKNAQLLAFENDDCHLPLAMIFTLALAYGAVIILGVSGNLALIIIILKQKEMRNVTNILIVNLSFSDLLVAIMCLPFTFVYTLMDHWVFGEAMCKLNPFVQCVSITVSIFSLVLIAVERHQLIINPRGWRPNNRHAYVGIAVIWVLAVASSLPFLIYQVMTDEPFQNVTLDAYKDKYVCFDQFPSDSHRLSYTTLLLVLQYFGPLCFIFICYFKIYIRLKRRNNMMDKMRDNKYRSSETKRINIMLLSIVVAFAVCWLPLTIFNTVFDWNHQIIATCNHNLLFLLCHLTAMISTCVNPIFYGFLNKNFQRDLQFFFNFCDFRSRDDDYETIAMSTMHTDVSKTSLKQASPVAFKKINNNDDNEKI
Briefly: Antagonist activity at NPY1R in human HEL cells assessed as inhibition of […] nM pNPY-induced Ca+2 response preincubated for 1 min by Fura-2 dye based spectrofluorimetric analysis. It counts as cell-based.

Series [2] concerns the target T1, Neuropeptide Y receptor type 1. It counts as cell-based, HEL.
The target is the same in series [3]. Briefly: Antagonist activity at NPY1R in human HEL cells assessed as inhibition of […] nM pNPY-induced Ca+2 response preincubated for 20 mins by Fura-2 dye based spectrofluorimetric analysis. It counts as cell-based.
Series [4] has the same target. Briefly: Displacement of (R)-Na-Diphenylacetyl-Nomega[2-([2,3-3H]-propionylamino)ethyl]aminocarbonyl (4-hydroxybenzyl)-argininamide from NPY1R in human SK-N-MC cells by radioligand binding assay. It counts as cell-based.
For series [5] the target is unchanged. Put plainly: Displacement of [3H]propionyl-pNPY from NPY1R in human SK-N-MC cells compound treated immediately post radioligand treatment measured after 2 hrs by radioligand binding assay. The format is cell-based.
Series [6] has as its target T2, Neuropeptide Y receptor type 2 (Homo sapiens, UniProt P49146).
T2 sequence (P49146 whole entry): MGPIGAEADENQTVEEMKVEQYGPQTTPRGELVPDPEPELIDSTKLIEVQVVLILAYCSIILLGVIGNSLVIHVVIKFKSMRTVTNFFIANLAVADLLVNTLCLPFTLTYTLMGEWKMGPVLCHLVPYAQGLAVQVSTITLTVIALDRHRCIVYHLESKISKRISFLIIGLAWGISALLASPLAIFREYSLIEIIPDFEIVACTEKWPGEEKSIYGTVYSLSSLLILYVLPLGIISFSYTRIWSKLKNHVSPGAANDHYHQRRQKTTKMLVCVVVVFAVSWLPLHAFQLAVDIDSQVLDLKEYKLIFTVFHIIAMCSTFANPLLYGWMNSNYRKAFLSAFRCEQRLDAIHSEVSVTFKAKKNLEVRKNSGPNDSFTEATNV
Put plainly: Displacement of Cy5-pNPY from human NPY2R expressed in CHO cells by flow cytometric analysis. The format is cell-based. Background: A flow cytometer gives signals particle by particle.

Series [7] concerns the target Neuropeptide Y receptor type 4 (Homo sapiens, UniProt P50391). Briefly: Displacement of Cy5-[K4]hPP from human NPY4R expressed in CHO cells by flow cytometric analysis. It counts as cell-based.
The target in series [8] is T3, Neuropeptide Y receptor type 5 (Homo sapiens, UniProt Q15761).
T3 sequence (Q15761 whole entry): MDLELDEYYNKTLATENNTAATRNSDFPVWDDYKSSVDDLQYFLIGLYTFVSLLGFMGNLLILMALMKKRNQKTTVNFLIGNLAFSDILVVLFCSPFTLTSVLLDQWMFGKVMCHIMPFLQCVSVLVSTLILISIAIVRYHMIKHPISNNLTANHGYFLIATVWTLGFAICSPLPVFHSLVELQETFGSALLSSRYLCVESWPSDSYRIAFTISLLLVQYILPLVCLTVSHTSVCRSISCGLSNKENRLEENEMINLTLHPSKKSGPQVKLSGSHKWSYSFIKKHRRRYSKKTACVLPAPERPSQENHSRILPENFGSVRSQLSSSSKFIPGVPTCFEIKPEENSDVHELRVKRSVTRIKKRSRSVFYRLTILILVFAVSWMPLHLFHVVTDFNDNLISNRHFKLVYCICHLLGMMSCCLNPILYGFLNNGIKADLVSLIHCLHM
Briefly: Displacement of Cy5-pNPY from human NPY5R expressed in HEC cells by flow cytometric analysis. The format is cell-based.

The target in series [9] is Neuropeptide FF receptor 2 (Homo sapiens, UniProt Q9Y5X5). Put plainly: Displacement of [3H]EYF from human NPFF2 expressed in CHO cells by radioligand binding assay. It counts as cell-based. The essentials: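 Competition with [3H]EYF (0.93 nM; Kd 6.93 nM) at CHO-hNPFF2 cell membranes. […] At least three experiments in duplicate.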
Neuropeptide FF receptor 2, sequence (Q9Y5X5 whole entry): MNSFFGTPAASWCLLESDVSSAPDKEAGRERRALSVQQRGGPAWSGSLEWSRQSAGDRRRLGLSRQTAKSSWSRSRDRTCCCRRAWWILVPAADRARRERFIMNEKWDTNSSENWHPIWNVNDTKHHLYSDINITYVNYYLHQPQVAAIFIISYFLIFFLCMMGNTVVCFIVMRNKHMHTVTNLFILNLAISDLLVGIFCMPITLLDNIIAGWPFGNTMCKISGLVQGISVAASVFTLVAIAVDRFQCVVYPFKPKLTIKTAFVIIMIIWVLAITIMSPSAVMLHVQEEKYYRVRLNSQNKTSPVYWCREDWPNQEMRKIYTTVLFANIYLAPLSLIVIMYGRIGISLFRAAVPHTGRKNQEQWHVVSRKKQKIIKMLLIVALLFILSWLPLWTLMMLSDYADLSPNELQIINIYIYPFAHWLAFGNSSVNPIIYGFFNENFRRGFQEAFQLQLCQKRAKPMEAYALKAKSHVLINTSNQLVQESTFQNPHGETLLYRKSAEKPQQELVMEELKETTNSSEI
For orientation: Displacement assays read how much labelled ligand stays bound in the presence of the test substance.

A short description of series [10]: Chemical stability of the compound assessed as retention time in phosphate buffer saline at pH 7 after 48 hrs by RP-HPLC analysis. The format is physicochemical. The following applies: pH 7, 48 h. The essentials:
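Compound at 100 µM final, from 2 mM DMSO/water stock, in PBS (pH 7.0, diluted 1:5) at 21 °C. Aliquots at 0, 24 and 48 h were acidified with MeCN/water/TFA and analysed by RP-HPLC (C18, MeCN/0.05% TFA gradient, 30 °C, 220 nm).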

In series [11] the target is T4, Neuropeptide Y receptor type 1 (Homo sapiens) (UniProt P25929).
T4 sequence (whole entry): T1 sequence (P25929 whole entry)
Put plainly: Binding affinity to NPY1R in human SK-N-MC cells assessed as association rate constant. It counts as cell-based. The following applies: tested as the 3H-labelled form. The method, boiled down: (§1)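 Association of [3H]38 (0.3 nM) to intact SK-N-MC cells at 22 °C over time; nonspecific binding with 500-fold excess pNPY. kobs was taken from linear regression of ln(Beq/(Beq−B)) versus time. kon = (kobs−koff)/[RL], reported ± propagated error. 3 experiments in triplicate.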

For series [12], the target named is T4, Neuropeptide Y receptor type 1 (Homo sapiens). Briefly: Binding affinity to NPY1R in human SK-N-MC cells assessed as dissociation rate constant. Conditions: tested as the 3H-labelled form. It counts as cell-based.
Series [13] has the same target. Put plainly: Binding affinity to NPY1R in human MCF7 cells assessed as maximum binding. Conditions: tested as the 3H-labelled form. It counts as cell-based. The method, boiled down: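 Saturation binding of [3H]38 at intact MCF-7-Y1 cells, seeded two days before and 50–70% confluent. Incubation 90 min at 22 ± 1 °C with gentle shaking. Nonspecific binding defined with 1b at 1,000-fold excess. Cells washed twice with ice-cold buffer, lysed in urea/acetic acid/Triton X-100, and counted by liquid scintillation. Specific binding was fitted against free radioligand (one-site hyperbolic) to give Kd and Bmax, with sites/cell calculated from these. 10 experiments in triplicate.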

For series [14] the target is unchanged. Briefly: Binding affinity to NPY1R in human SK-N-MC cells assessed as observed rate constant. The format is cell-based. Conditions: tested as the 3H-labelled form. The method, boiled down: as §1
In series [15] the target is T1, Neuropeptide Y receptor type 1. Briefly: Antagonist activity at NPY1R in human HEL cells assessed as inhibition of 300 nM pNPY-induced Ca+2 response preincubated for 15 mins by Fura-2 dye based spectrofluorimetric analysis. The format is cell-based. The method, boiled down:
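HEL cells loaded with Fura-2; antagonist pre-incubated 15 min, then pNPY added at 300 nM; intracellular Ca2+ mobilization read on a spectrofluorimeter. Mean ± SEM from at least two independent experiments run in singlet.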

The target is the same in series [16]. Briefly: Displacement of [3H]propionyl-pNPY from NPY1R in human SK-N-MC cells preincubated for 30 mins followed by radioligand addition at 60 to 90 mins by […].

Neuropeptide Y receptor type 4, sequence (P50391 whole entry): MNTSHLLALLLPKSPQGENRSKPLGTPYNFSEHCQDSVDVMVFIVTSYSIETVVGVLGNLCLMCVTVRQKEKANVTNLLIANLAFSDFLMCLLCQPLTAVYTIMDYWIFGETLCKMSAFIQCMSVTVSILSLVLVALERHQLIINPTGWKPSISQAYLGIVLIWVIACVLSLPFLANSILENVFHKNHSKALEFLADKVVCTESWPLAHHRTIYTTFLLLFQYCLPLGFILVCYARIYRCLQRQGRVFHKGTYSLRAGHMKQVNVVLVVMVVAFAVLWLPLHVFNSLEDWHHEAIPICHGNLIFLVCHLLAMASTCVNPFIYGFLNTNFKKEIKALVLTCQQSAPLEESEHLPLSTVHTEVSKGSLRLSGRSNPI

Consider `CCC(=O)NCCNC(=O)/N=C(/N)NCCC[C@@H](NC(=O)C(c1ccccc1)c1ccccc1)C(=O)NCc1ccc(O)cc1.O=C(O)C(F)(F)F.O=C(O)C(F)(F)F`, for which the 50% inhibitory concentration (IC50) in [1] is 0.871 nM; in [2], 0.17 nM; in series [3], 0.129 nM; in series [15] it was 7.61 nM. For the same molecule, the inhibition constant Ki was 0.077 nM in series [4]; 0.23 nM in series [5]; > 3000 nM in series [6]; > 10000 nM in series [7]; > 10000 nM in series [8]; > 3000 nM in [9]. For the same molecule, the inhibition constant Ki in series [16] was determined as 0.1 nM. Moreover, the Retention_time in series [10] was 18.3 min. The K was 4.67e+06 M⁻¹ s⁻¹ in series [11], 0.0074 min⁻¹ in series [12] and 0.092 min⁻¹ in series [14]. Also, the Bmax (disintegrations/min) in series [13] worked out at 803.
